# In ChEMBL document CHEMBL1240360, “TMC278, a next-generation nonnucleoside reverse transcriptase inhibitor (NNRTI), active against wild-type and NNRTI-resistant HIV-1” (Antimicrob Agents Chemother, 2010):
# Columns and labels:
# MT4 = experiment: Cytotoxicity against human MT4 cells by cell based assay
# How it was run: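 Cytotoxicity in MT4 cells from cell-based assays gave a 50% cytotoxic concentration, reported as a median with first- to third-quartile values over the stated number of experiments.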
# [1] = tested on: Human immunodeficiency virus 2; experiment: Antiviral activity against Human immunodeficiency virus 2 ROD infected in human MT4 cells assessed as reduction in virus induced cytopathicity; assay type: functional, organism-based; details: Human immunodeficiency virus 2, ISOLATE ROD
# How it was run: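 MT4 cells (1.5 × 10^5/ml) infected with HIV (MOI 0.01) were added to serial compound dilutions and incubated 5 days at 37°C in 5% CO2. Protection from virus-induced cell death was read by MTT tetrazolium colorimetry, giving an EC50 in micromolar.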
# [2] = tested on: Human immunodeficiency virus 1; experiment: Antiviral activity against Human immunodeficiency virus 1 subtype D isolate 92UG001 infected in human PBMC cells by cell based assay; details: Human immunodeficiency virus 1, subtype D isolate 92UG001, PBMC
# [3] = tested on: Human immunodeficiency virus 1; experiment: Antiviral activity against Human immunodeficiency virus 1 subtype D isolate 92UG024 infected in human PBMC cells by cell based assay; details: Human immunodeficiency virus 1, subtype D 92UG024, PBMC
# [4] = tested on: Human immunodeficiency virus 1; experiment: Antiviral activity against Human immunodeficiency virus 1 subtype D isolate 92UG035 infected in human PBMC cells by cell based assay; details: Human immunodeficiency virus 1, subtype D 92UG035, PBMC
# [5] = tested on: Human immunodeficiency virus 1; experiment: Antiviral activity against Human immunodeficiency virus 1 subtype E isolate 92TH006 infected in human PBMC cells by cell based assay; details: Human immunodeficiency virus 1, subtype E 92TH006, PBMC
# [6] = tested on: Human immunodeficiency virus 1; experiment: Antiviral activity against Human immunodeficiency virus 1 subtype E isolate 93TH073 infected in human PBMC cells by cell based assay; details: Human immunodeficiency virus 1, subtype E 93TH073, PBMC
# [7] = tested on: Human immunodeficiency virus 1; experiment: Antiviral activity against Human immunodeficiency virus 1 subtype E isolate CMU08 infected in human PBMC cells by cell based assay; details: Human immunodeficiency virus 1, subtype E isolate CMU08, PBMC
# [8] = tested on: Human immunodeficiency virus 1; experiment: Antiviral activity against Human immunodeficiency virus 1 subtype F isolate 93BR019 infected in human PBMC cells by cell based assay; details: Human immunodeficiency virus 1, subtype F isolate 93BR019, PBMC
# [9] = tested on: Human immunodeficiency virus 1; experiment: Antiviral activity against Human immunodeficiency virus 1 subtype F isolate 93BR020 infected in human PBMC cells by cell based assay; details: Human immunodeficiency virus 1, subtype F isolate 93BR020, PBMC
# [10] = tested on: Human immunodeficiency virus 1; experiment: Antiviral activity against Human immunodeficiency virus 1 subtype F isolate 93BR029 infected in human PBMC cells by cell based assay; details: Human immunodeficiency virus 1, subtype F isolate 93BR029, PBMC
# [11] = tested on: Human immunodeficiency virus 1; experiment: Antiviral activity against Human immunodeficiency virus 1 subtype G isolate G3 infected in human PBMC cells by cell based assay; details: Human immunodeficiency virus 1, subtype G isolate G3, PBMC
# [12] = tested on: Human immunodeficiency virus 1; experiment: Antiviral activity against Human immunodeficiency virus 1 subtype G isolate JV1083 infected in human PBMC cells by cell based assay; details: Human immunodeficiency virus 1, subtype G isolate JV1083, PBMC
# [13] = tested on: Human immunodeficiency virus 1; experiment: Antiviral activity against Human immunodeficiency virus 1 subtype G isolate RU132 infected in human PBMC cells by cell based assay; details: Human immunodeficiency virus 1, subtype G isolate RU132, PBMC
# [14] = tested on: Human immunodeficiency virus 1; experiment: Antiviral activity against Human immunodeficiency virus 1 subtype (H) infected in human MT4 cells assessed as reduction in virus induced cytopathicity; assay type: functional, organism-based
# How it was run: (§1)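 Recombinant viruses were made by recombining patient-derived HIV-1 RT-PR sequences into an RT-PR-deleted HXB2 proviral clone transfected into MT4 cells. Subtype was assigned from PR/RT sequence by Smith-Waterman alignment to HXB2. MT4 cells (1.5 × 10^5/ml) were infected at MOI 0.01 with serially diluted compound for 5 days at 37°C. Viability was read by MTT and EC50 derived.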
# [15] = tested on: Human immunodeficiency virus 1; experiment: Antiviral activity against Human immunodeficiency virus 1 subtype G infected in human MT4 cells assessed as reduction in virus induced cytopathicity; assay type: functional, organism-based; how it was run: as §1
# [16] = tested on: Human immunodeficiency virus 1; experiment: Antiviral activity against Human immunodeficiency virus 1 subtype D infected in human MT4 cells assessed as reduction in virus induced cytopathicity; assay type: functional, organism-based; how it was run: as §1
# [17] = tested on: Human immunodeficiency virus 1; experiment: Antiviral activity against Human immunodeficiency virus 1 subtype F1 infected in human MT4 cells assessed as reduction in virus induced cytopathicity; assay type: functional, organism-based; details: Human immunodeficiency virus 1, subtype F1, MT4; how it was run: as §1
# [18] = tested on: Human immunodeficiency virus 1; experiment: Antiviral activity against Human immunodeficiency virus 1 subtype C infected in human MT4 cells assessed as reduction in virus induced cytopathicity; assay type: functional, organism-based; how it was run: as §1
# [19] = tested on: Human immunodeficiency virus 1; experiment: Antiviral activity against Human immunodeficiency virus 1 subtype BG infected in human MT4 cells assessed as reduction in virus induced cytopathicity; assay type: functional, organism-based; how it was run: as §1
# [20] = tested on: Human immunodeficiency virus 1; experiment: Antiviral activity against Human immunodeficiency virus 1 subtype AG infected in human MT4 cells assessed as reduction in virus induced cytopathicity; assay type: functional, organism-based; how it was run: as §1
# [21] = tested on: Human immunodeficiency virus 1; experiment: Antiviral activity against Human immunodeficiency virus 1 subtype AE infected in human MT4 cells assessed as reduction in virus induced cytopathicity; assay type: functional, organism-based; how it was run: as §1
# [22] = tested on: Human immunodeficiency virus 1; experiment: Antiviral activity against Human immunodeficiency virus 1 subtype A1 infected in human MT4 cells assessed as reduction in virus induced cytopathicity; assay type: functional, organism-based; details: Human immunodeficiency virus 1, subtype A1, MT4; how it was run: as §1
# [23] = tested on: Human immunodeficiency virus 1; experiment: Antiviral activity against Human immunodeficiency virus 1 3B infected in human MT4 cells assessed as reduction in virus induced cytopathicity; assay type: functional, organism-based
# How it was run: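 MT4 cells (1.5 × 10^5/ml) infected with HIV-1 IIIB at MOI 0.01 and added to serially diluted compound. Cultures incubated 5 days at 37°C under 5% CO2. Cell viability, as protection from virus-induced killing, read by MTT tetrazolium colorimetry. EC50 reported as median with first to third quartiles over n experiments.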
# [24] = tested on: Human immunodeficiency virus 1; experiment: Antiviral activity against Human immunodeficiency virus 1 subtype O misolate BCF01 infected in human PBMC cells by cell based assay; details: Human immunodeficiency virus 1, subtype O isolate BCF01, PBMC
# [25] = tested on: Human immunodeficiency virus 1; experiment: Antiviral activity against Human immunodeficiency virus 1 subtype O isolate BCF02 infected in human PBMC cells by cell based assay; details: Human immunodeficiency virus 1, subtype O isolate BCF02, PBMC
# [26] = tested on: Human immunodeficiency virus 1; experiment: Antiviral activity against Human immunodeficiency virus 1 subtype O isolate BCF03 infected in human PBMC cells by cell based assay; details: Human immunodeficiency virus 1, subtype O isolate BCF03, PBMC
# [27] = tested on: Human immunodeficiency virus 1; experiment: Antiviral activity against Human immunodeficiency virus 1 subtype A isolate 92UG029 infected in human PBMC cells by cell based assay; details: Human immunodeficiency virus 1, subtype A isolate 92UG029, PBMC
# [28] = tested on: Human immunodeficiency virus 1; experiment: Antiviral activity against Human immunodeficiency virus 1 subtype B isolate 93BR021 infected in human PBMC cells by cell based assay; details: Human immunodeficiency virus 1, subtype B isolate 93BR021, PBMC
# [29] = tested on: Human immunodeficiency virus 1; experiment: Antiviral activity against Human immunodeficiency virus 1 subtype A isolate 92UG037 infected in human PBMC cells by cell based assay; details: Human immunodeficiency virus 1, subtype A isolate 92UG037, PBMC
# [30] = tested on: Human immunodeficiency virus 1; experiment: Antiviral activity against Human immunodeficiency virus 1 subtype A isolate 92RW020 infected in human PBMC cells by cell based assay; details: Human immunodeficiency virus 1, subtype A isolate 92RW020, PBMC
# [31] = tested on: Human immunodeficiency virus 1; experiment: Antiviral activity against Human immunodeficiency virus 1 subtype B isolate JR-CSF infected in human PBMC cells by cell based assay
# [32] = tested on: Human immunodeficiency virus 1; experiment: Antiviral activity against Human immunodeficiency virus 1 subtype B isolate WEJO infected in human PBMC cells by cell based assay
# [33] = tested on: Human immunodeficiency virus 1; experiment: Antiviral activity against Human immunodeficiency virus 1 subtype C isolate 92BR025 infected in human PBMC cells by cell based assay; details: Human immunodeficiency virus 1, subtype C isolate 92BR025, PBMC
# [34] = tested on: Human immunodeficiency virus 1; experiment: Antiviral activity against Human immunodeficiency virus 1 subtype C isolate 93IN101 infected in human PBMC cells by cell based assay; details: Human immunodeficiency virus 1, subtype C isolate 93IN101, PBMC
# [35] = tested on: Human immunodeficiency virus 1; experiment: Antiviral activity against Human immunodeficiency virus 1 subtype C isolate 93MW959 infected in human PBMC cells by cell based assay; details: Human immunodeficiency virus 1, subtype C isolate 93MW959, PBMC
smiles,measurement,setting,value
O=C1Nc2ccc(Cl)cc2[C@@](C#CC2CC2)(C(F)(F)F)O1 [EFAVIRENZ],Activity,MT4,40.02 µM
same,EC50,[1],24800 nM
Cc1cc(C#N)cc(C)c1Oc1nc(Nc2ccc(C#N)cc2)nc(N)c1Br [ETRAVIRINE],EC50,[2],0.9 nM
same,EC50,[3],3.18 nM
same,EC50,[4],0.44 nM
same,EC50,[5],0.5 nM
same,EC50,[6],0.21 nM
same,EC50,[7],3.47 nM
same,EC50,[8],0.46 nM
same,EC50,[9],1.08 nM
same,EC50,[10],1.06 nM
same,EC50,[11],0.66 nM
same,EC50,[12],1.45 nM
same,EC50,[13],1.7 nM
same,Activity,MT4,> 64 µM
same,EC50,[1],5670 nM
same,EC50,[14],0.51 nM
same,EC50,[15],0.24 nM
same,EC50,[16],1.13 nM
same,EC50,[17],0.35 nM
same,EC50,[18],0.52 nM
same,EC50,[19],0.67 nM
same,EC50,[20],0.46 nM
same,EC50,[21],0.65 nM
same,EC50,[22],1.39 nM
same,EC50,[23],2.73 nM
same,EC50,[24],16.4 nM
same,EC50,[25],52.8 nM
same,EC50,[26],149 nM
same,EC50,[27],1.45 nM
same,EC50,[28],1.35 nM
same,EC50,[29],1.42 nM
same,EC50,[30],0.48 nM
same,EC50,[31],1.02 nM
same,EC50,[32],0.43 nM
same,EC50,[33],1.7 nM
same,EC50,[34],2.72 nM
same,EC50,[35],1.01 nM
